Reference: ChEMBL document CHEMBL1140064, “Anxiolytic-like effects of N,N-dialkyl-2-phenylindol-3-ylglyoxylamides by modulation of translocator protein promoting neurosteroid biosynthesis” (J Med Chem, 2008)

How the values were obtained:
[1] = tested on: C6; assay: Induction of pregnenolone biosynthesis in rat C6 cells assessed as increase in pregnenolone level at 40 uM after 2 hrs by ELISA relative to control; format: functional
Summary of the method: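 Rat C6 glioma cells grown in DMEM with 10% FBS, 2 mM L-glutamine, penicillin/streptomycin, seeded ~10 000 cells/well. Exposed to compound at 40 µM for 2 h at 37 °C, with DMSO/ethanol ≤0.5% (v/v) kept constant. Pregnenolone secreted into the medium measured by competitive ELISA; mean ± SEM of at least three determinations.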

[2] = target: Translocator protein (Rattus norvegicus, UniProt P16257); assay: Displacement of [3H]PK11195 from translocator protein in rat kidney mitochondrial membrane; format: cell membranes
[3] = tested on: Rattus norvegicus; assay: Anxiolytic activity in Sprague-Dawley rat assessed as increase in total number of open arm entries at 30 mg/kg, ip by plus-maze test; format: functional; details: route intraperitoneal
Summary of the method: (§1)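 Male Sprague-Dawley rats (180-200 g), group-housed 6/cage at 24 ± 1 °C, 12 h light/dark, free food and water except during testing. Dosed ip. Elevated four-arm maze (two open, two enclosed arms); entries into and time in open arms, and total arm entries, scored over a 5 min session versus vehicle-treated controls.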

[4] = tested on: Rattus norvegicus; assay: Anxiolytic activity in Sprague-Dawley rat assessed as reduction of total number of open arm entries at 50 mg/kg, ip after 5 mins by plus-maze test; format: functional; details: route intraperitoneal; summary of the method: as §1

Translocator protein, sequence (P16257 whole entry, looked up): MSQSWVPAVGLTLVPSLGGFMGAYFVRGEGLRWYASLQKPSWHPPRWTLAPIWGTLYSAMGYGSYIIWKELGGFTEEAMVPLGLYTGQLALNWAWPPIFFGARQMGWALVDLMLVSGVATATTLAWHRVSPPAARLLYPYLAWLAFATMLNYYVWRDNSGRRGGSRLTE

CCCN(CCC)C(=O)C(=O)c1c(-c2ccc(Cl)cc2)[nH]c2ccccc12
Activity [1]: 40%

CCCCCCN(CCCCCC)C(=O)C(=O)c1c(-c2ccccc2)[nH]c2ccccc12
Activity [1]: 30%

CCCCN(CCCC)C(=O)C(=O)c1c(-c2ccccc2)[nH]c2ccccc12
Activity [1]: 23%

CCN(Cc1ccccc1)C(=O)C(=O)c1c(-c2ccc(Cl)cc2)[nH]c2ccccc12
Activity [1]: 136% | Ki [2]: 1.3 nM

CCCCCCN(CCCCCC)C(=O)C(=O)c1c(-c2ccccc2)[nH]c2c(C)cccc12
Activity [1]: 63% | Ki [2]: 1.9 nM

CCN(Cc1ccccc1)C(=O)C(=O)c1c(-c2ccccc2)[nH]c2ccccc12
Activity [1]: 20% | Ki [2]: 11 nM

CCCCN(C)C(=O)C(=O)c1c(-c2ccccc2)[nH]c2ccc(Cl)cc12
Activity [1]: 70% | Ki [2]: 3.9 nM

CCCCCN(C)C(=O)C(=O)c1c(-c2ccccc2)[nH]c2ccc(Cl)cc12
Activity [1]: 76% | Ki [2]: 3.6 nM

CCCN(CCC)C(=O)C(=O)c1c(-c2ccccc2)[nH]c2c(Cl)cccc12
Activity [1]: 0% | Ki [2]: 14 nM

CCCCN(CC)C(=O)C(=O)c1c(-c2ccccc2)[nH]c2ccc(Cl)cc12
Activity [1]: 72% | Ki [2]: 1.8 nM

CCCCN(C)C(=O)C(=O)c1c(-c2ccc(Cl)cc2)[nH]c2ccc(Cl)cc12
Activity [1]: 67% | Ki [2]: 0.15 nM

CCCCCCN(CCCCCC)C(=O)C(=O)c1c(-c2ccccc2)[nH]c2c(Cl)cccc12
Activity [1]: 0% | Ki [2]: 2.4 nM

CCCCN(CCCC)C(=O)C(=O)c1c(-c2ccccc2)[nH]c2c(C)cccc12
Activity [1]: 71% | Ki [2]: 6 nM

CCN(Cc1ccccc1)C(=O)C(=O)c1c(-c2ccccc2)[nH]c2ccc(F)cc12
Ki [2]: 1.33 nM

CCN(Cc1ccccc1)C(=O)C(=O)c1c(-c2ccc(F)cc2)[nH]c2ccc(Cl)cc12
Activity [1]: 0% | Ki [2]: 4.01 nM

CCN(Cc1ccccc1)C(=O)C(=O)c1c(-c2ccccc2)[nH]c2c(Cl)cccc12
Activity [1]: 0% | Ki [2]: 5 nM

CCCN(CCC)C(=O)C(=O)c1c(-c2ccc(F)cc2)[nH]c2ccc(Cl)cc12
Activity [1]: 42% | Ki [2]: 2.83 nM

CCCCN(CCCC)C(=O)C(=O)c1c(-c2ccc(F)cc2)[nH]c2ccc(Cl)cc12
Activity [1]: 37% | Ki [2]: 3.05 nM

CCN(Cc1ccccc1)C(=O)C(=O)c1c(-c2ccc(Cl)cc2)[nH]c2ccc(Cl)cc12
Activity [1]: 171%

CCN(Cc1ccccc1)C(=O)C(=O)c1c(-c2ccc(C)cc2)[nH]c2ccccc12
Activity [1]: 86% | Ki [2]: 2.64 nM

CCN(Cc1ccccc1)C(=O)C(=O)c1c(-c2ccccc2)[nH]c2c(C)cccc12
Activity [1]: 0% | Ki [2]: 2.3 nM

CCN(Cc1ccccc1)C(=O)C(=O)c1c(-c2ccccc2)[nH]c2ccc(Cl)cc12
Activity [1]: 85% | Ki [2]: 4.6 nM

CCCCN(C)C(=O)C(=O)c1c(-c2ccc(Cl)cc2)[nH]c2ccccc12
Ki [2]: 11 nM

CCCCN(CC)C(=O)C(=O)c1c(-c2ccc(Cl)cc2)[nH]c2ccccc12
Activity [1]: 32% | Ki [2]: 3.6 nM

CCN(C)C(=O)C(=O)c1c(-c2ccc(Cl)cc2)[nH]c2ccc(Cl)cc12
Activity [1]: 0% | Ki [2]: 9.54 nM

CCCCN(C)C(=O)C(=O)c1c(-c2ccccc2)[nH]c2ccccc12
Activity [1]: 32% | Ki [2]: 53.3 nM

CCN(Cc1ccccc1)C(=O)C(=O)c1c(-c2ccc(C(F)(F)F)cc2)[nH]c2ccccc12
Ki [2]: 1 nM

CCCCN(CCCC)C(=O)C(=O)c1c(-c2ccccc2)[nH]c2c(Cl)cccc12
Activity [1]: 0% | Ki [2]: 3.4 nM

CCN(Cc1ccccc1)C(=O)C(=O)c1c(-c2ccc(F)cc2)[nH]c2ccccc12
Activity [1]: 96% | Ki [2]: 1.68 nM

CCN(Cc1ccccc1)C(=O)C(=O)c1c(-c2ccccc2)[nH]c2ccc([N+](=O)[O-])cc12
Activity [1]: 0% | Ki [2]: 18.3 nM

CCCN(CCC)C(=O)C(=O)c1c(-c2ccccc2)[nH]c2ccc(F)cc12
Activity [1]: 66% | Ki [2]: 2.67 nM

CCCCN(CCCC)C(=O)C(=O)c1c(-c2ccc(C(F)(F)F)cc2)[nH]c2ccccc12
Activity [1]: 60% | Ki [2]: 1.16 nM

CCCCCCN(CCCCCC)C(=O)C(=O)c1c(-c2ccc(C(F)(F)F)cc2)[nH]c2ccccc12
Activity [1]: 85% | Ki [2]: 1 nM

CCCCN(CCCC)C(=O)C(=O)c1c(-c2ccc(F)cc2)[nH]c2ccc(F)cc12
Activity [1]: 91% | Ki [2]: 4.36 nM

CCCCCCN(CCCCCC)C(=O)C(=O)c1c(-c2ccc([N+](=O)[O-])cc2)[nH]c2ccccc12
Activity [1]: 88% | Ki [2]: 0.23 nM

CCCCCCN(CCCCCC)C(=O)C(=O)c1c(-c2ccc(F)cc2)[nH]c2ccc(F)cc12
Activity [1]: 40% | Ki [2]: 0.95 nM

CCCCN(CCCC)C(=O)C(=O)c1c(-c2ccc([N+](=O)[O-])cc2)[nH]c2ccccc12
Activity [1]: 64% | Ki [2]: 0.27 nM

CCCCCCN(CCCCCC)C(=O)C(=O)c1c(-c2ccccc2)[nH]c2ccc(F)cc12
Activity [1]: 36% | Ki [2]: 0.37 nM

CCCN(CCC)C(=O)C(=O)c1c(-c2ccccc2)[nH]c2ccc(OC)cc12
Activity [1]: 45% | Ki [2]: 328 nM

CCCN(CCC)C(=O)C(=O)c1c(-c2ccccc2)[nH]c2ccc([N+](=O)[O-])cc12
Activity [1]: 91% | Ki [2]: 20.2 nM

CCCCN(CCCC)C(=O)C(=O)c1c(-c2ccccc2)[nH]c2ccc(OC)cc12
Activity [1]: 36% | Ki [2]: 65.2 nM

CCCCCCN(CCCCCC)C(=O)C(=O)c1c(-c2ccccc2)[nH]c2ccc(OC)cc12
Activity [1]: 87% | Ki [2]: 35.5 nM

CCN(Cc1ccccc1)C(=O)C(=O)c1c(-c2ccccc2)[nH]c2ccc(OC)cc12
Ki [2]: 69.5 nM

CCCCCN(C)C(=O)C(=O)c1c(-c2ccc(Cl)cc2)[nH]c2ccccc12
Activity [1]: 65% | Ki [2]: 3.4 nM

CCCN(CCC)C(=O)C(=O)c1c(-c2ccccc2)[nH]c2c(C)cccc12
Activity [1]: 129% | Ki [2]: 25 nM

CCN(C)C(=O)C(=O)c1c(-c2ccccc2)[nH]c2ccccc12
Ki [2]: 940 nM

CCN(Cc1ccccc1)C(=O)C(=O)c1c(-c2ccc(F)cc2)[nH]c2ccc(F)cc12
Ki [2]: 1.67 nM

CCCCN(CC)C(=O)C(=O)c1c(-c2ccc(Cl)cc2)[nH]c2ccc(Cl)cc12
Activity [1]: 11% | Ki [2]: 0.36 nM

CCCCCN(C)C(=O)C(=O)c1c(-c2ccccc2)[nH]c2ccccc12
Activity [1]: 36% | Ki [2]: 12.1 nM

CCN(Cc1ccccc1)C(=O)C(=O)c1c(-c2ccc([N+](=O)[O-])cc2)[nH]c2ccccc12
Activity [1]: 103% | Ki [2]: 0.55 nM

CCCCCCN(CCCCCC)C(=O)C(=O)c1c(-c2ccc(F)cc2)[nH]c2ccc(Cl)cc12
Activity [1]: 135% | Activity [3]: 9.8 | Ki [2]: 7.75 nM | Activity [4]: 2

CCCCCN(C)C(=O)C(=O)c1c(-c2ccc(Cl)cc2)[nH]c2ccc(Cl)cc12
Activity [1]: 31% | Ki [2]: 0.18 nM

CCCN(CCC)C(=O)C(=O)c1c(-c2ccc(F)cc2)[nH]c2ccc(F)cc12
Activity [1]: 17% | Ki [2]: 6.73 nM

CCCCCCN(CCCCCC)C(=O)C(=O)c1c(-c2ccccc2)[nH]c2ccc([N+](=O)[O-])cc12
Activity [1]: 115% | Ki [2]: 30.3 nM

CCCCN(CCCC)C(=O)C(=O)c1c(-c2ccccc2)[nH]c2ccc([N+](=O)[O-])cc12
Activity [1]: 102% | Ki [2]: 21.6 nM

CCCCN(CCCC)C(=O)C(=O)c1c(-c2ccccc2)[nH]c2ccc(F)cc12
Activity [1]: 88% | Ki [2]: 4 nM

CCCN(CCC)C(=O)C(=O)c1c(-c2ccc([N+](=O)[O-])cc2)[nH]c2ccccc12
Activity [1]: 70% | Ki [2]: 0.95 nM

CCCN(CCC)C(=O)C(=O)c1c(-c2ccc(C(F)(F)F)cc2)[nH]c2ccccc12
Activity [1]: 66% | Ki [2]: 1.69 nM

CCCCN(CC)C(=O)C(=O)c1c(-c2ccccc2)[nH]c2ccccc12
Activity [1]: 43% | Ki [2]: 12.6 nM

CCCN(CCC)C(=O)C(=O)c1c(-c2ccccc2)[nH]c2ccc(Cl)cc12
Activity [1]: 10%

CCCN(CCC)C(=O)C(=O)c1c(-c2ccc(Cl)cc2)[nH]c2ccc(Cl)cc12
Activity [1]: 49%

CCCN(CCC)C(=O)C(=O)c1c(-c2ccccc2)[nH]c2ccccc12
Activity [1]: 8%

CCC(C)N(C)C(=O)c1cc2ccccc2c(-c2ccccc2Cl)n1 (stereo not given) [PK-11195]
Activity [1]: 48%

CN1C(=O)CN=C(c2ccc(Cl)cc2)c2cc(Cl)ccc21 [RO-54864]
Activity [1]: 41%
